Data as given in paper PMC6331054 (Bioorganic & medicinal chemistry, 2018).

How the values were obtained:
[1] = biological target: T1, recombinant human mitochondrial ALDH2 (hALDH2) (Homo sapiens, UniProt P05091); assay type: biochemical; conditions: read-out: KI (Morrison); Morrison equation; ALDH2 4.43 μM
T1 sequence (P05091 18-517): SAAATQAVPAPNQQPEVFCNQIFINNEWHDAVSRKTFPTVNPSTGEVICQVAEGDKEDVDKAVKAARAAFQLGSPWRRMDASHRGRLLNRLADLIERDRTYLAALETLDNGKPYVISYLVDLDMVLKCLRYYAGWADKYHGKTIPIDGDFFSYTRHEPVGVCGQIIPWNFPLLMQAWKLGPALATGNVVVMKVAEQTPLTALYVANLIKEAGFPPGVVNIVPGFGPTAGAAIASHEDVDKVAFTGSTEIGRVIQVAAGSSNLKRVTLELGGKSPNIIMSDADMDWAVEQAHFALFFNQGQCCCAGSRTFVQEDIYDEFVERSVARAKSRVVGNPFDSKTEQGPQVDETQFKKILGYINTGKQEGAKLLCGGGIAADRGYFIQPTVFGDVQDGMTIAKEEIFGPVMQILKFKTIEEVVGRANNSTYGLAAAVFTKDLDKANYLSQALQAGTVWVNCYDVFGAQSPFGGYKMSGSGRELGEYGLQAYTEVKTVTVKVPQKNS
Procedure, shortened: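 Cobalt-purified recombinant hALDH2 (4.5 μM in Hepes pH 8.5/KCl/EDTA dialysis buffer plus 1 mM TCEP) in 20 mM Hepes pH 8.3, 150 mM KCl, 1 mM EDTA, 2 mM DTT, 5 mM propionaldehyde, 25°C. Pre-incubation 20 min–1 hr with test compound (1–100 μM final) or DMSO; NAD+ (5 mM final) started reaction; NADH at 340 nm for 5 min. KI by Morrison equation; triplicates, 3–5 experiments.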

[2] = biological target: T2, RALDH2 activity in chick choroid cytosol fractions (Gallus gallus, UniProt O93344); assay type: biochemical
T2 sequence (O93344 1-518): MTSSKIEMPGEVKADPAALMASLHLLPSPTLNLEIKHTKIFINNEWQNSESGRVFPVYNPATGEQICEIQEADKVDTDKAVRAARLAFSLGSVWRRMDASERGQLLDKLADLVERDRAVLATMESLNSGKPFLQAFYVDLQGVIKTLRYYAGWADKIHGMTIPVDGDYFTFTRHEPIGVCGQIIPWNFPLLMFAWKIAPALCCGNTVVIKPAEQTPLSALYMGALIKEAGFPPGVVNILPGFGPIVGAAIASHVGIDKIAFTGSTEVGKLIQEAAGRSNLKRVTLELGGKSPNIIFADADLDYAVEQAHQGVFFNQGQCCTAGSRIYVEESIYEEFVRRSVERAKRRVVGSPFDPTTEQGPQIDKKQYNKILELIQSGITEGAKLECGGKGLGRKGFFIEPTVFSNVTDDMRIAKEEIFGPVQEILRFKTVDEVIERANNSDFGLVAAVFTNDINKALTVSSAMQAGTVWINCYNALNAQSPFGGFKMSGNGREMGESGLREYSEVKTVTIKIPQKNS
Procedure, shortened: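 Choroidal cytosol from control and 4-day recovering chick eyes was pre-incubated 20 min at 37°C with test compound (0–6 μM) or DMSO. Reaction was started with NAD+ (4 mM) and all-trans-retinaldehyde (25 μM), run 30 min at 37°C under dim red light, stopped with ice and methanol. ATRA was quantified by HPLC.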

[3] = Stability of DAR on storage and under assay conditions; assay type: physicochemical
[4] = biological target: T3, recombinant chicken RALDH2 (Gallus gallus, UniProt O93344); experiment: Fluorescence-based NADH assay of RALDH activity with retinaldehyde as substrate; assay type: biochemical
T3 sequence (O93344 1-518): T2 sequence (O93344 1-518)

[5] = biological target: T4, RALDH2 activity (ATRA synthesis) in living intact chick choroids (Gallus gallus, UniProt O93344); experiment: RALDH2 activity after incubation of living, intact choroids in organ culture; assay type: cell-based; conditions: organ culture 24 hrs
T4 sequence (O93344 1-518): T2 sequence (O93344 1-518)
Procedure, shortened: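 Choroids from 4-day recovering or contralateral control eyes of male White Leghorn chicks (8 mm posterior punch) were cultured one per well in N2 medium with test compound (methods: 0.01–5 μM; legend: 0.01–10 μM) or DMSO for 24 hrs at 37°C, 5% CO2. Cytosol (100,000g, 1 hr) was incubated with NAD+ and 25 μM all-trans-retinaldehyde for 30 min at 37°C, with methanol stop and HPLC quantification of ATRA.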

Row | Ki [1] [nM] | IC50 [2] [nM] | inhibition of RALDH2 activity in control choroid lysates ([2]; 0.10 – 6 μM DAR, 20 min pre-incubation at 37°C, control eyes, vs vehicle) | light stability ([3]; ambient light) | stability under assay conditions ([3]; dark, 25°C and 37°C) | storage stability ([3]; stored in the dark and at −80°) | Protection of RALDH2 activity by all-trans-retinaldehyde in the pre-incubation ([4]; 250 nM DAR + 250 μM RAL) | RALDH2 activity at enzyme concentrations below the DAR concentration ([4]; DAR 150 nM, RALDH2 46 – 91 nM) | effect on ATRA synthesis in living, intact choroids from control eyes [5] | SMILES
1 | > 100000 | 20.7 | 92 – 99% | prone to photoisomerization | at least three days | at least three months | No protection | completely inhibited | no significant effect | CC1=C(/C=C/C(C)=C/C=C/C(C)=C/C(=O)C(Cl)Cl)C(C)(C)CCC1 [DAR, (3E,5E,7E,9E)-1,1-dichloro-4,8-dimethyl-10-(2,6,6-trimethylcyclohex-1-en-1-yl)deca-3,5,7,9-tetraen-2-one]
2 | – | – | – | – | – | – | – | – | no significant effect | O=C(NCCCCCCCCNC(=O)C(Cl)Cl)C(Cl)Cl [WIN 18446, reference compound]
